Experimental data published in ChEMBL document CHEMBL4699495, “Synthesis and biological evaluation of 5'-C-methyl nucleotide prodrugs for treating HCV infections” (Bioorg Med Chem Lett, 2020).

Legend:
[1] = Cytotoxicity against human HuH-7-Luc/Neo-ET cells; format: cell-based; settings: read-out: TC50 (the source's name)
Summary of the method: (§1)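 HCV genotype 1b subgenomic replicon carried in Huh-7 Luc/Neo ET cells. Antiviral EC50 and cytotoxic TC50 were both determined in these cells. Each value is the average of triplicate experiments.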

[2] = Therapeutic index, ratio of TC50 for human HuH-7-Luc/Neo-ET cells to EC50 for HCV infected in human HuH7-Luc/Neo-ET cells; format: toxicity
Summary of the method: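 Therapeutic index calculated as TC50/EC50. Both values came from Huh-7 Luc/Neo ET cells bearing an HCV genotype 1b replicon, and each was averaged from triplicate experiments.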

[3] = tested on: Hepatitis C virus; assay: Antiviral activity against HCV subtype 1b infected in human HuH-7-Luc/Neo-ET cells by luciferase replicon-reporter gene assay; format: functional, organism-based, Hepacivirus hominis; summary of the method: as §1

Row | SMILES | CC50 [1] [µM] | selectivity ratio [2] | EC50 [3] [µM]
1 | CCCCCCCCCC(=O)Oc1ccc(COP(=O)(OCc2ccc(OC(=O)CCCCCCCCC)cc2)OP(=O)([O-])O[C@H](C)[C@H]2O[C@@H](n3ccc(=O)[nH]c3=O)[C@](C)(O)[C@@H]2O)cc1.CCCC[N+](CCCC)(CCCC)CCCC | > 100 | > 38.5 | 2.6
2 | CC(C)OC(=O)[C@H](C)N[P@](=O)(OC[C@H]1O[C@@H](n2ccc(=O)[nH]c2=O)[C@](C)(O)[C@@H]1O)Oc1ccccc1 | 85.6 | 2780 | 0.03
3 | CC(C)OC(=O)[C@H](C)N[P@](=O)(OC[C@H]1O[C@@H](n2ccc(=O)[nH]c2=O)[C@](C)(F)[C@@H]1O)Oc1ccccc1 [SOFOSBUVIR] | > 1 | > 29.2 | 0.03
4 | CC(C)OC(=O)[C@H](C)N[P@@](=O)(Oc1ccccc1)O[C@@H](C)[C@H]1O[C@@H](n2ccc(=O)[nH]c2=O)[C@](C)(O)[C@@H]1O | > 100 | > 12.9 | 7.75
5 | CCCCCCCCCC(=O)Oc1ccc(COP(=O)(OCc2ccc(OC(=O)CCCCCCCCC)cc2)OP(=O)([O-])O[C@@H](C)[C@H]2O[C@@H](n3ccc(=O)[nH]c3=O)[C@](C)(O)[C@@H]2O)cc1.CCCC[N+](CCCC)(CCCC)CCCC | > 83.2 | 3.29 | 25.3
6 | CCCCCCCCCC(=O)Oc1ccc(COP(=O)(OCc2ccc(OC(=O)CCCCCCCCC)cc2)OP(=O)([O-])OC[C@H]2O[C@@H](n3ccc(=O)[nH]c3=O)[C@](C)(O)[C@@H]2O)cc1.CCCC[N+](CCCC)(CCCC)CCCC | > 100 | > 2590 | 0.04
7 | CC(C)OC(=O)[C@H](C)N[P@@](=O)(Oc1ccccc1)O[C@H](C)[C@H]1O[C@@H](n2ccc(=O)[nH]c2=O)[C@](C)(O)[C@@H]1O | > 100 | > 67.1 | 1.49
